Source: article PMC8154207 (JACS Au, 2021)
Where “and” joins values, the source holds several entries; their conditions need not be identical. Identical values can stand only once. Like-named read-outs stand apart in the source and are kept apart here.

Assays:
[1] = biological target: Kv11.1 (hERG) potassium channel (Homo sapiens, UniProt Q12809); experiment: [3H]dofetilide displacement assay on HEK293 Kv11.1 cell membranes; type: binding; settings: tested concentration 10 μM
Procedure, shortened: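 HEK293 Kv11.1 membranes (30 μg protein) were loaded with 2 nM [3H]dofetilide at 15 °C for 90 min. Dissociation was started with 10 μM unlabeled dofetilide, without or with 10 μM test compound, for 10 min. Samples were filtered through GF/B, washed twice with ice-cold buffer and counted by scintillation. Binding (%) = 100% − [3H]dofetilide binding remaining.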

A549 cells [2] = experiment: SRB cytotoxicity assay, 2D monolayer; type: cell-based, human; settings: read-out: EC50 A549
Procedure, shortened: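 Cells were seeded in 96-well plates (A549 5000, A375 7000, MCF7 8000, MRC5 6000 cells/well) in OptiMEM with 2.4% FCS, then held 24 h at 37 °C, 7.0% CO2. Six concentrations were added in triplicate for 72 h. Plates were fixed with cold 10% TCA (4 °C, ≥4 h), stained with 0.6% SRB (30 min) and solubilized in 10 mM Tris; absorbance read at 510 nm. EC50 was taken versus untreated wells; three independent experiments, 95% CI.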

A549 cells [3] = experiment: Mitochondrial membrane potential, TRME staining, flow cytometry; type: cell-based, human; settings: 20 μM, 24 h (CCCP 20 μM, 1 h), FACS
Procedure, shortened: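 A549 cells were seeded at 1 × 10^5 per well, grown 24 h under normoxia, then exposed to compound for 24 h. After a PBS wash, cells were stained with TRME at 150 nM for 30 min; the positive control got CCCP before staining. Harvested cells were analysed by flow cytometry, excitation 488 and emission 575.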

Chain of Kv11.1 (hERG) potassium channel (Q12809 whole entry): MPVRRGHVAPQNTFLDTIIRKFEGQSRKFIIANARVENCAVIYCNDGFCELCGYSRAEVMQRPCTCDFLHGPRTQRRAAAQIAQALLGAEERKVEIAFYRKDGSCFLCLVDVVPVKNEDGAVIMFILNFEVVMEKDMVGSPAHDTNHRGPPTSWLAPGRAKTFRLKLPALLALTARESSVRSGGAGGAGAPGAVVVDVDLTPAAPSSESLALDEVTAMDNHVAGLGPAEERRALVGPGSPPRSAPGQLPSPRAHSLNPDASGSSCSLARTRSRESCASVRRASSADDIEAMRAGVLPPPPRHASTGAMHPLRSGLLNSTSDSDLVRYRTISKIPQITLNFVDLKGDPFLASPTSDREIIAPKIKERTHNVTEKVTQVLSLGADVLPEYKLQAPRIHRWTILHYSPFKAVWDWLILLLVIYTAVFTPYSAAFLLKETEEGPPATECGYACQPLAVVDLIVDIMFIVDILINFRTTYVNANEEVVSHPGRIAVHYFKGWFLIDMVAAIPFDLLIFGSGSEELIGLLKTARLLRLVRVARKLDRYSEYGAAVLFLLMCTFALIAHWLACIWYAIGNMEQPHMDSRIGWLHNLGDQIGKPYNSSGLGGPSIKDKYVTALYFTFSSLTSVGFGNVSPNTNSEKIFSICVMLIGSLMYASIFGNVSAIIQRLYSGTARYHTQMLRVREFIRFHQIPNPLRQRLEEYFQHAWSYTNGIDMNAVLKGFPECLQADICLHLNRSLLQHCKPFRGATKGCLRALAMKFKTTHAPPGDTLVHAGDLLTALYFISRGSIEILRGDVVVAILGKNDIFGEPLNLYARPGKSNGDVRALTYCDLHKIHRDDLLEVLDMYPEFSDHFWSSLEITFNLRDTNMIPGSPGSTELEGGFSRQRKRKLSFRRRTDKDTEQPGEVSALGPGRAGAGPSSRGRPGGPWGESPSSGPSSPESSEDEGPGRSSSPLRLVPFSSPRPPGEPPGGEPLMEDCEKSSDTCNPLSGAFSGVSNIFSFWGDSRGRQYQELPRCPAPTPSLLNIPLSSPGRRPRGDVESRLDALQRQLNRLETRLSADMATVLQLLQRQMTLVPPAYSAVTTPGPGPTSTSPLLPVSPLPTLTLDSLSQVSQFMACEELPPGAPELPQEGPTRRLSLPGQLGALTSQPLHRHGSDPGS

| Compound | Kv11.1 binding (100% - [3H]dofetilide binding remaining) [1] | [3H]dofetilide binding remaining [1] [%] | EC50 (A549 cells [2]; Homo sapiens, A549, 72 h) [µM] | Influence on mitochondrial membrane potential (A549 cells [3]) | EC50 (A549 cells [2]; 2D monolayer, hypoxic (1% O2)) [µM] |
| --- | --- | --- | --- | --- | --- |
| c1cc(Nc2cc3ccccc3cn2)nc(-c2cccc(Nc3cc4ccccc4cn3)n2)c1 [H2biqbpy1, N6,N6′-di(isoquinolin-3-yl)-[2,2′-bipyridine]-6,6′-diamine] | 36% and 36 ± 4% | 64 ± 4 | > 200 | – | – |
| N#CC(C#N)=NNc1cccc(Cl)c1 [CCCP, carbonyl cyanide m-chlorophenyl hydrazone, reference compound] | – | – | – | dramatically reduced percentage of intact mitochondrial membranes | – |
| c1cc(Nc2ccc3ccccc3n2)nc(-c2cccc(Nc3ccc4ccccc4n3)n2)c1 [H2biqbpy2, N6,N6′-di(quinolin-2-yl)-[2,2′-bipyridine]-6,6′-diamine] | 84% and 84 ± 4% | 16 ± 4 | 12 | – | – |
| N.N.[Cl][Pt][Cl] [cisplatin, reference compound] | – | – | – | – | 24 |
